Assay results taken from ChEMBL document CHEMBL1136089, “Synthesis and in vitro activity of new methylenepiperidinyl and methylenepyrrolidinyl oxazolidinone antibacterial agents” (Bioorg Med Chem Lett, 2003).
≈ marks a conversion by molar mass, not a printed value.

Key:
[1] = tested on: Staphylococcus epidermidis; test: In vitro antibacterial activity against Staphylococcus epidermis ATCC 1228; type: functional
Summary of the method: (§1)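 MIC by agar dilution on Mueller–Hinton agar, inoculum 10⁴ CFU/spot. Reported in μg/mL.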

Enterococcus faecalis [2] = test: In vitro antibacterial activity against Enterococcus faecalis C6301 (E. f. 1); type: functional; summary of the method: as §1
Staphylococcus aureus [3] = test: In vitro antibacterial activity against methicillin-resistant Staphylococcus aureus (MRSA); type: functional
Staphylococcus aureus [4] = test: In vitro antibacterial activity against ciprofloxacin-resistant Staphylococcus aureus (CRSA); type: functional
Enterococcus faecalis [5] = test: In vitro antibacterial activity against Enterococcus faecalis C6291 (E. f. 1); type: functional; summary of the method: as §1
Streptococcus pyogenes [6] = test: In vitro antibacterial activity against Streptococcus pyogenes C6003
Staphylococcus aureus [7] = test: In vitro antibacterial activity against Staphylococcus aureus; type: functional
Staphylococcus aureus [8] = test: In vitro antibacterial against methicillin-susceptible Staphylococcus aureus (MSSA); type: functional
[9] = tested on: Staphylococcus epidermidis; test: In vitro antibacterial activity against Staphylococcus epidermis C2235; type: functional; summary of the method: as §1
Enterococcus faecium = test: In vitro antibacterial activity against vancomycin-resistant Enterococcus faecium C6487
Streptococcus pyogenes [10] = test: In vitro antibacterial activity against Streptococcus pyogenes ATTCC8668
[11] = Half-life in male rat; type: ADME, organism-based; details: in vivo
Summary of the method: (§2)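 Single oral dose of 15 mg/Kg to rats, with compound dissolved in 50% PEG solution.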

[12] = Cmax in male rat; type: ADME, organism-based; details: in vivo; summary of the method: as §2
[13] = Area under curve was determined in male rat; type: ADME, organism-based; details: in vivo; summary of the method: as §2
[14] = Tmax in male rat; type: ADME, organism-based; details: in vivo; summary of the method: as §2

| Structure (SMILES) | MIC [1] [µg/mL] | MIC (Enterococcus faecalis [2]) [µg/mL] | MIC (Staphylococcus aureus [3]) [µg/mL] | MIC (Staphylococcus aureus [4]) [µg/mL] | MIC (Enterococcus faecalis [5]) [µg/mL] | MIC (Streptococcus pyogenes [6]) [µg/mL] | MIC (Staphylococcus aureus [7]) [µg/mL] | MIC (Staphylococcus aureus [8]) [µg/mL] | MIC [9] [µg/mL] | MIC (Enterococcus faecium) [µg/mL] | MIC (Streptococcus pyogenes [10]) [µg/mL] | half-life [11] [h] | Cmax [12] [ng/mL] | AUC [13] [ng·h/mL] | Tmax [14] [h] |
| --- | --- | --- | --- | --- | --- | --- | --- | --- | --- | --- | --- | --- | --- | --- | --- |
| CO/N=C(\C)C=C1CCN(c2ccc(N3C[C@H](CNC(C)=O)OC3=O)cc2F)CC1 | 8 (≈ 19.1 µM) | 8 (≈ 19.1 µM) | 8 (≈ 19.1 µM) | 16 (≈ 38.2 µM) | 8 (≈ 19.1 µM) | 8 (≈ 19.1 µM) | 16 (≈ 38.2 µM) | 16 (≈ 38.2 µM) | 8 (≈ 19.1 µM) | 4 (≈ 9.56 µM) | 2 (≈ 4.78 µM) | – | – | – | – |
| CC(=O)C=C1CCN(c2ccc(N3C[C@H](CNC(C)=O)OC3=O)cc2F)CC1 | 1 (≈ 2.57 µM) | 8 (≈ 20.5 µM) | 16 (≈ 41.1 µM) | 16 (≈ 41.1 µM) | 16 (≈ 41.1 µM) | 16 (≈ 41.1 µM) | 8 (≈ 20.5 µM) | 16 (≈ 41.1 µM) | 8 (≈ 20.5 µM) | 8 (≈ 20.5 µM) | 0.25 (≈ 0.642 µM) | – | – | – | – |
| CC(=O)NC[C@H]1CN(c2ccc(N3CCC(=C(C#N)C#N)CC3)c(F)c2)C(=O)O1 | 1 (≈ 2.52 µM) | 2 (≈ 5.03 µM) | 2 (≈ 5.03 µM) | 4 (≈ 10.1 µM) | 4 (≈ 10.1 µM) | 4 (≈ 10.1 µM) | 2 (≈ 5.03 µM) | 4 (≈ 10.1 µM) | 2 (≈ 5.03 µM) | 4 (≈ 10.1 µM) | 1 (≈ 2.52 µM) | – | – | – | – |
| CO/N=C/C=C1CCN(c2ccc(N3C[C@H](CNC(C)=O)OC3=O)cc2F)CC1 | 1 (≈ 2.47 µM) | 4 (≈ 9.89 µM) | 4 (≈ 9.89 µM) | 4 (≈ 9.89 µM) | 4 (≈ 9.89 µM) | 2 (≈ 4.95 µM) | 8 (≈ 19.8 µM) | 8 (≈ 19.8 µM) | 2 (≈ 4.95 µM) | 4 (≈ 9.89 µM) | 1 (≈ 2.47 µM) | – | – | – | – |
| CC(=O)NC[C@H]1CN(c2ccc(N3CCC(=CC(C)O)CC3)c(F)c2)C(=O)O1 (stereo partly specified) | 2 (≈ 5.11 µM) | 4 (≈ 10.2 µM) | 4 (≈ 10.2 µM) | 8 (≈ 20.4 µM) | 8 (≈ 20.4 µM) | 8 (≈ 20.4 µM) | 8 (≈ 20.4 µM) | 16 (≈ 40.9 µM) | 4 (≈ 10.2 µM) | 4 (≈ 10.2 µM) | 2 (≈ 5.11 µM) | – | – | – | – |
| CC(=O)NC[C@H]1CN(c2ccc(N3CCC(=C/C=N/O)CC3)c(F)c2)C(=O)O1 | 1 (≈ 2.56 µM) | 4 (≈ 10.2 µM) | 4 (≈ 10.2 µM) | 8 (≈ 20.5 µM) | 4 (≈ 10.2 µM) | 4 (≈ 10.2 µM) | 8 (≈ 20.5 µM) | 8 (≈ 20.5 µM) | 4 (≈ 10.2 µM) | 4 (≈ 10.2 µM) | 2 (≈ 5.12 µM) | – | – | – | – |
| CC(=O)NC[C@H]1CN(c2ccc(N3CCC(=CC#N)CC3)c(F)c2)C(=O)O1 | 0.5 (≈ 1.34 µM) | 2 (≈ 5.37 µM) | 1 (≈ 2.69 µM) | 2 (≈ 5.37 µM) | 2 (≈ 5.37 µM) | 2 (≈ 5.37 µM) | 2 (≈ 5.37 µM) | 4 (≈ 10.7 µM) | 1 (≈ 2.69 µM) | 4 (≈ 10.7 µM) | 0.5 (≈ 1.34 µM) | 8.14 | 1320 | 6810 | 0.5 |
| CC(=O)NC[C@H]1CN(c2ccc(N3CCC(=CC=O)CC3)c(F)c2)C(=O)O1 | 1 (≈ 2.66 µM) | 4 (≈ 10.7 µM) | 4 (≈ 10.7 µM) | 4 (≈ 10.7 µM) | 8 (≈ 21.3 µM) | 8 (≈ 21.3 µM) | 8 (≈ 21.3 µM) | 8 (≈ 21.3 µM) | 2 (≈ 5.33 µM) | 8 (≈ 21.3 µM) | 2 (≈ 5.33 µM) | – | – | – | – |
| CCOC(=O)C(C#N)=C1CCN(c2ccc(N3C[C@H](CNC(C)=O)OC3=O)cc2F)CC1 | 1 (≈ 2.25 µM) | 2 (≈ 4.5 µM) | 4 (≈ 9 µM) | 4 (≈ 9 µM) | 4 (≈ 9 µM) | 4 (≈ 9 µM) | 4 (≈ 9 µM) | 4 (≈ 9 µM) | 2 (≈ 4.5 µM) | 2 (≈ 4.5 µM) | 1 (≈ 2.25 µM) | – | – | – | – |
| CC(=O)NC[C@H]1CN(c2ccc(N3CCC(=C/C(C)=N/O)CC3)c(F)c2)C(=O)O1 | 1 (≈ 2.47 µM) | 4 (≈ 9.89 µM) | 4 (≈ 9.89 µM) | 8 (≈ 19.8 µM) | 4 (≈ 9.89 µM) | 4 (≈ 9.89 µM) | 8 (≈ 19.8 µM) | 8 (≈ 19.8 µM) | 4 (≈ 9.89 µM) | 4 (≈ 9.89 µM) | 1 (≈ 2.47 µM) | – | – | – | – |
| CC(=O)NC[C@H]1CN(c2ccc(N3CCC(=C(C#N)C#N)C3)c(F)c2)C(=O)O1 | 4 (≈ 10.4 µM) | 16 (≈ 41.7 µM) | – | 8 (≈ 20.9 µM) | – | – | 8 (≈ 20.9 µM) | – | 4 (≈ 10.4 µM) | 16 (≈ 41.7 µM) | – | – | – | – | – |
| CCOC(=O)/C(C#N)=C1/CCN(c2ccc(N3C[C@H](CNC(C)=O)OC3=O)cc2F)C1 | 8 (≈ 18.6 µM) | 32 (≈ 74.3 µM) | – | 16 (≈ 37.2 µM) | – | – | 16 (≈ 37.2 µM) | – | 8 (≈ 18.6 µM) | 16 (≈ 37.2 µM) | – | – | – | – | – |
